Results taken from ChEMBL document CHEMBL1148001 (Bioorg Med Chem Lett, 2007).

Tests used:
Dipeptidyl peptidase 8 = Dipeptidyl peptidase 8 (Homo sapiens, UniProt Q6V1X1); experiment: Inhibition of DPP8 activity
Dipeptidyl peptidase 9 = Dipeptidyl peptidase 9 (Homo sapiens, UniProt Q86TI2); experiment: Inhibition of DPP9 activity
[1] = Clearance in rat at 1 mg/kg, iv or 2 mg/kg, po; assay type: ADME, organism-based; settings: in vivo
How it was run: (§1)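 Rats received the inhibitor at 1 mg/kg iv and 2 mg/kg po. Values reported are clearance (mL/min/kg), half-life (h), oral AUC normalized to dose (μM h kg mg⁻¹) and oral bioavailability F (%).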

[2] = Oral bioavailability in rat at 2 mg/kg; assay type: ADME, organism-based; settings: in vivo; how it was run: as §1
[3] = Half life in rat at 1 mg/kg, iv or 2 mg/kg, po; assay type: ADME, organism-based; settings: in vivo; how it was run: as §1

Chain of Dipeptidyl peptidase 9 (Q86TI2 whole entry): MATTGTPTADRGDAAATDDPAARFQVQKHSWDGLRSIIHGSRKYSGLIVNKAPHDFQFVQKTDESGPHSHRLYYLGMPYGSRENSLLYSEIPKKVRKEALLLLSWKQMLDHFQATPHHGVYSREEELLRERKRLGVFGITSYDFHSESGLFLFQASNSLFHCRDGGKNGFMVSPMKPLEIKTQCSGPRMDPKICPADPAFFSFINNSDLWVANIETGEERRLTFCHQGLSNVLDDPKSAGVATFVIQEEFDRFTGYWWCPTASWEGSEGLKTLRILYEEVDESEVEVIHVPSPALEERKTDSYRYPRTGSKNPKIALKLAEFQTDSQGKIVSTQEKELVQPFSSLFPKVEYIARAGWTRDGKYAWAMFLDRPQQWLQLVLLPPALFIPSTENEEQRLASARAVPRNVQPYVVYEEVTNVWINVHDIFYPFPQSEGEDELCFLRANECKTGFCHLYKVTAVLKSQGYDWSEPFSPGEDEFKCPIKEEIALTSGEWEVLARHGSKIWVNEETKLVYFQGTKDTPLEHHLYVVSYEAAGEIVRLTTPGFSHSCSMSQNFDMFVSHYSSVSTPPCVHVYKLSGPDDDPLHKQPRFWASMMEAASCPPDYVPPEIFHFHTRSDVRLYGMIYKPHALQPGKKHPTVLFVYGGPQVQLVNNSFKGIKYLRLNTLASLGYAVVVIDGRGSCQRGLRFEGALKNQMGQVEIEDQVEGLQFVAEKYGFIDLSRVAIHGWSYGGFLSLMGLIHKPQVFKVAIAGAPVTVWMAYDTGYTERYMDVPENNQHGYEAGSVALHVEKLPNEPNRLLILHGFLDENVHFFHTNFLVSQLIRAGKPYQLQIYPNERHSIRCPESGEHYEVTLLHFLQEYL
Chain of Dipeptidyl peptidase 8 (Q6V1X1 whole entry): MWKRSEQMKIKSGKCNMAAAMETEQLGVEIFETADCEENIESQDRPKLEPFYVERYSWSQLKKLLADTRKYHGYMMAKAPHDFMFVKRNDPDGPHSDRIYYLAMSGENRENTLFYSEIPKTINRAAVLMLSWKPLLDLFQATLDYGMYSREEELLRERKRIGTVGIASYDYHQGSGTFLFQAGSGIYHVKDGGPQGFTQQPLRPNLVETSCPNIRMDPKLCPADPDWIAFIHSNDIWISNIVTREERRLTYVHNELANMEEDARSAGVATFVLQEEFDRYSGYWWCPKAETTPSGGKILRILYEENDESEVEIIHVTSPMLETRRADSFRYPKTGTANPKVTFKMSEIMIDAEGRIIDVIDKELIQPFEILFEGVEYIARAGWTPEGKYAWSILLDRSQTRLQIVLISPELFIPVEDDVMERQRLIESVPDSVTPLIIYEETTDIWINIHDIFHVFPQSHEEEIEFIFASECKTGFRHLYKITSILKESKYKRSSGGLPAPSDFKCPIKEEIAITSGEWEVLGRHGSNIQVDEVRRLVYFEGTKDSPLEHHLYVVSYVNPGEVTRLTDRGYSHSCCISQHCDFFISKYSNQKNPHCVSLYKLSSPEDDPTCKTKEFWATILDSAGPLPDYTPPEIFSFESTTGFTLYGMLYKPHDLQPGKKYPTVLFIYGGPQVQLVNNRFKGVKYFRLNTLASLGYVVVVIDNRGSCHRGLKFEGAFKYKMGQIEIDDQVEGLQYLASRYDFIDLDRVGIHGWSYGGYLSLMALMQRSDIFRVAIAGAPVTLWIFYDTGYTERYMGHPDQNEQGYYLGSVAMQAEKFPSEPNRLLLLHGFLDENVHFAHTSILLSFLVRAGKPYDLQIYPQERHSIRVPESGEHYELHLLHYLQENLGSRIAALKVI

SMILES | IC50 (Dipeptidyl peptidase 8) [µM] | IC50 (Dipeptidyl peptidase 9) [µM] | clearance [1] [mL/min/kg] | bioavailability [2] [%] | half-life [3] [h]
N[C@@H](CC(=O)N1CCn2c(nnc2C(F)(F)F)C1)Cc1cccc(F)c1 | > 100 | > 100 | – | – | –
N[C@@H](CC(=O)N1CCn2c(nnc2C(F)(F)F)C1)Cc1cc(F)c(Cl)cc1F | – | > 100 | 58 | 54 | 2.1
N[C@@H](CC(=O)N1CCn2c(nnc2C(F)(F)F)C1)Cc1cc(F)c(F)cc1Cl | > 100 | > 100 | 78 | 47 | 1.7
N[C@@H](CC(=O)N1CCn2c(CO)nnc2C1)Cc1cc(F)ccc1F | > 100 | > 100 | – | – | –
CCOC(=O)c1nnc2n1CCN(C(=O)C[C@H](N)Cc1cc(F)c(F)cc1F)C2 | 22 | – | – | – | –
CC(C)(C)NC(=O)c1nnc2n1CCN(C(=O)C[C@H](N)Cc1cc(F)c(F)cc1F)C2 | – | > 100 | – | – | –
N[C@@H](CC(=O)N1CCn2c(nnc2C(F)(F)F)C1)Cc1ccc(Cl)cc1Cl | – | – | 98 | 36 | 2.6
N[C@@H](CC(=O)N1CCn2c(nnc2C(F)(F)F)C1)Cc1cccc(C(F)(F)F)c1 | > 100 | > 100 | – | – | –
N[C@@H](CC(=O)N1CCn2c(nnc2C(F)(F)F)C1)Cc1cccc(Cl)c1 | > 100 | > 100 | – | – | –
N[C@@H](CC(=O)N1CCn2c(nnc2C(F)(F)F)C1)Cc1cc(F)cc(F)c1F | > 100 | > 100 | – | – | –
N[C@@H](CC(=O)N1CCn2c(nnc2C(F)(F)F)C1)Cc1ccc(C(F)(F)F)cc1 | > 100 | > 100 | – | – | –
N[C@@H](CC(=O)N1CCn2c(nnc2C(F)(F)F)C1)Cc1ccccc1Cl | > 100 | > 100 | – | – | –
N[C@@H](CC(=O)N1CCn2c(nnc2C(F)(F)F)C1)Cc1ccc(Cl)c(Cl)c1 | > 100 | > 100 | – | – | –
CCOC(=O)c1nnc2n1CCN(C(=O)C[C@H](N)Cc1cc(F)ccc1F)C2 | – | 78 | – | – | –
N[C@@H](CC(=O)N1CCn2c(nnc2C2CC2)C1)Cc1cc(F)c(F)cc1F | – | > 100 | 68 | 3 | 1.8
N[C@@H](CC(=O)N1CCn2c(nnc2C(F)(F)F)C1)Cc1c(F)cc(F)cc1F | > 100 | > 100 | – | – | –
N[C@@H](CC(=O)N1CCn2c(nnc2C(F)(F)F)C1)Cc1ccccc1C(F)(F)F | > 100 | > 100 | – | – | –
N[C@@H](CC(=O)N1CCn2c(nnc2C(F)(F)F)C1)Cc1cc(Cl)ccc1F | > 100 | – | 99 | 43 | 1.7
N[C@@H](CC(=O)N1CCn2c(nnc2C(F)(F)F)C1)Cc1cc(F)c(F)cc1F [SITAGLIPTIN] | – | – | 60 | 76 | –

Other lines, results leading:

IC50 (Dipeptidyl peptidase 8) [µM] | IC50 (Dipeptidyl peptidase 9) [µM] | clearance [1] [mL/min/kg] | bioavailability [2] [%] | half-life [3] [h] | SMILES
> 100 | > 100 | – | – | – | N[C@@H](CC(=O)N1CCn2c(nnc2C(F)(F)F)C1)Cc1cc(Cl)ccc1Cl
– | > 100 | – | – | – | N[C@@H](CC(=O)N1CCn2c(nnc2-c2ccc(F)cc2)C1)Cc1cc(F)ccc1F
– | 84 | – | – | – | N[C@@H](CC(=O)N1CCn2c(nnc2-c2ccncc2)C1)Cc1cc(F)ccc1F
– | > 100 | 70 | 2 | – | CCc1nnc2n1CCN(C(=O)C[C@H](N)Cc1cc(F)c(F)cc1F)C2
– | > 100 | – | – | – | N[C@@H](CC(=O)N1CCn2c(nnc2C(F)(F)F)C1)Cc1ccc(F)cc1
– | > 100 | – | – | – | N[C@@H](CC(=O)N1CCn2c(nnc2C(F)(F)F)C1)Cc1ccccc1F
– | > 100 | – | – | – | N[C@@H](CC(=O)N1CCn2c(nnc2C(F)(F)F)C1)Cc1ccc(F)cc1F
– | 58 | – | – | – | N[C@@H](CC(=O)N1CCn2c(nnc2-c2ccc(F)cc2F)C1)Cc1cc(F)ccc1F
– | > 100 | 66 | 39 | 1.3 | N[C@@H](CC(=O)N1CCn2c(nnc2C(F)F)C1)Cc1cc(F)c(F)cc1F
> 100 | > 100 | – | – | – | N[C@@H](CC(=O)N1CCn2c(nnc2C(F)(F)F)C1)Cc1c(F)ccc(F)c1F
> 100 | > 100 | – | – | – | N[C@@H](CC(=O)N1CCn2c(nnc2C(F)(F)F)C1)Cc1c(F)c(F)c(F)c(F)c1F
